Measured values as given in ChEMBL document CHEMBL1137433, “Synthesis and antibacterial evaluation of ureides of Baylis-Hillman derivatives” (2006).
Values after ≈ are worked out from the molar mass of the structure shown.

Tests used:
Type in all cases: functional
Enterococcus faecalis = test: Antibacterial activity against Streptococcus faecalis
Outline: (§1)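 Broth microdilution MIC in Mueller Hinton broth, 96-well plates. Strains from departmental collection, kept on nutrient agar slants at 37 °C, purity checked before testing. Starting inoculum 1–5 · 10³ cells/ml. Plates incubated 24 h at 37 °C in a moist chamber, then absorbance read at 492 nm. MIC taken as 90% growth inhibition relative to growth control.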

Escherichia coli = test: Antibacterial activity against Escherichia coli; outline: as §1
Klebsiella pneumoniae = test: Antibacterial activity against Klebsiella pneumoniae; outline: as §1
Staphylococcus aureus = test: Antibacterial activity against Staphylococcus aureus; outline: as §1
Pseudomonas aeruginosa = test: Antibacterial activity against Pseudomonas aeruginosa; outline: as §1

Row | Compound | MIC (Enterococcus faecalis) [µg/mL] | MIC (Escherichia coli) [µg/mL] | MIC (Klebsiella pneumoniae) [µg/mL] | MIC (Staphylococcus aureus) [µg/mL] | MIC (Pseudomonas aeruginosa) [µg/mL]
1 | N#C/C(=C/c1ccccc1Cl)CNC(=O)Nc1ccc(Cl)cc1 | > 50 | > 50 | > 50 | > 50 | > 50
2 | N=C1CCNC(=O)N1c1ccc(Cl)cc1Cl | 50 (≈ 194 µM) | 25 (≈ 96.9 µM) | 50 (≈ 194 µM) | 50 (≈ 194 µM) | 50 (≈ 194 µM)
3 | N=c1c(Cc2ccc(Cl)c(Cl)c2)c[nH]c(=O)n1-c1ccc(Cl)cc1Cl | 3.12 (≈ 7.52 µM) | 3.12 (≈ 7.52 µM) | 3.12 (≈ 7.52 µM) | 3.12 (≈ 7.52 µM) | 25 (≈ 60.2 µM)
4 | N#C/C(=C/c1cccs1)CNC(=O)Nc1ccc(Cl)cc1 | > 50 | > 50 | > 50 | > 50 | > 50
5 | N=c1c(Cc2ccc(Cl)c(Cl)c2)c[nH]c(=O)n1-c1ccc(Cl)c(Cl)c1 | 25 (≈ 60.2 µM) | 25 (≈ 60.2 µM) | 50 (≈ 120 µM) | 25 (≈ 60.2 µM) | 50 (≈ 120 µM)
6 | N#C/C(=C/c1ccc(Cl)c(Cl)c1)CNC(=O)Nc1ccc(Cl)c(Cl)c1 | 1.56 (≈ 3.76 µM) | 0.78 (≈ 1.88 µM) | 1.56 (≈ 3.76 µM) | 1.56 (≈ 3.76 µM) | 50 (≈ 120 µM)
7 | N=c1c(Cc2ccccc2Cl)c[nH]c(=O)n1-c1ccc(Cl)cc1 | > 50 | > 50 | > 50 | > 50 | > 50
8 | N#C/C(=C/c1ccc(Cl)c(Cl)c1)CNC(=S)Nc1ccccc1 | 3.12 (≈ 8.61 µM) | 1.56 (≈ 4.31 µM) | 3.12 (≈ 8.61 µM) | 1.56 (≈ 4.31 µM) | 25 (≈ 69 µM)
9 | N#C/C(=C/c1ccccc1)CNC(=O)Nc1ccc(Cl)c(Cl)c1 | > 50 | > 50 | > 50 | > 50 | > 50
10 | CCOc1ccc(NC(=O)N(Cc2ccccc2)CC(C#N)C(O)c2ccccc2Cl)cc1 (centres undefined) | > 50 | > 50 | > 50 | > 50 | > 50
11 | N#C/C(=C/c1ccccc1Cl)CNC(=O)Nc1ccc(Cl)cc1Cl | > 50 | > 50 | > 50 | > 50 | > 50
12 | Cc1ccc(NC(=O)NC/C(C#N)=C\c2ccccc2Cl)cc1Cl | > 50 | > 50 | > 50 | > 50 | > 50
13 | Cc1ccc(-n2c(=O)[nH]cc(Cc3ccc(Cl)c(Cl)c3)c2=N)cc1Cl | 50 (≈ 127 µM) | > 50 | 50 (≈ 127 µM) | > 50 | > 50
14 | Nc1c(Cc2ccc(Cl)c(Cl)c2)cnc(=S)n1-c1ccccc1 | 25 (≈ 69 µM) | > 50 | 50 (≈ 138 µM) | > 50 | > 50
15 | GENTAMICIN SULFATE | 0.78 | 0.02 | 0.78 | 6.25 | 25
16 | N=c1c(Cc2ccccc2)c[nH]c(=O)n1-c1ccc(Cl)cc1Cl | 25 (≈ 72.2 µM) | 50 (≈ 144 µM) | 50 (≈ 144 µM) | 50 (≈ 144 µM) | 50 (≈ 144 µM)
17 | CCn1cc(C(=O)O)c(=O)c2cc(F)c(N3CCNCC3)cc21 [NORFLOXACIN] | 0.78 (≈ 2.44 µM) | 0.36 (≈ 1.13 µM) | 0.36 (≈ 1.13 µM) | 0.3 (≈ 0.939 µM) | 0.78 (≈ 2.44 µM)
18 | COC(c1ccccc1)C1CN(Cc2ccccc2)C(=O)N(c2ccc(Cl)c(Cl)c2)C1=N (centres undefined) | 3.12 (≈ 6.66 µM) | 1.56 (≈ 3.33 µM) | 3.12 (≈ 6.66 µM) | 1.56 (≈ 3.33 µM) | 50 (≈ 107 µM)
19 | N=c1c(Cc2ccccc2Cl)c[nH]c(=O)n1-c1ccc(Cl)c(Cl)c1 | 50 (≈ 131 µM) | 50 (≈ 131 µM) | > 50 | > 50 | > 50
20 | Nc1c(Cc2ccccc2)cnc(=S)n1-c1ccccc1 | > 50 | > 50 | > 50 | > 50 | > 50

Row | Compound | MIC (Enterococcus faecalis) [µg/mL] | MIC (Escherichia coli) [µg/mL] | MIC (Klebsiella pneumoniae) [µg/mL] | MIC (Staphylococcus aureus) [µg/mL] | MIC (Pseudomonas aeruginosa) [µg/mL]
21 | N#C/C(=C/c1ccccc1Cl)CNC(=O)Nc1ccc(Cl)c(Cl)c1 | > 50 | 1.56 (≈ 4.1 µM) | > 50 | > 50 | > 50
22 | N=c1c(Cc2cccs2)c[nH]c(=O)n1-c1ccc(Cl)cc1 | > 50 | > 50 | > 50 | > 50 | > 50
23 | N=c1c(Cc2cccs2)c[nH]c(=O)n1-c1ccc(Cl)cc1Cl | > 50 | 50 (≈ 142 µM) | > 50 | > 50 | > 50
24 | N=c1c(Cc2ccccc2)c[nH]c(=O)n1-c1ccc(Cl)c(Cl)c1 | 50 (≈ 144 µM) | 50 (≈ 144 µM) | 50 (≈ 144 µM) | 50 (≈ 144 µM) | 50 (≈ 144 µM)
25 | N#C/C(=C/c1cccs1)CNC(=O)Nc1ccc(Cl)cc1Cl | > 50 | > 50 | > 50 | > 50 | > 50
26 | N#C/C(=C/c1ccccc1)CNC(=O)Nc1ccc(Cl)cc1Cl | > 50 | 50 (≈ 144 µM) | > 50 | > 50 | > 50
27 | N#C/C(=C/c1ccccc1)CNC(=S)Nc1ccccc1 | 50 (≈ 170 µM) | 50 (≈ 170 µM) | 50 (≈ 170 µM) | 50 (≈ 170 µM) | 50 (≈ 170 µM)
28 | N=c1c(Cc2ccccc2Cl)c[nH]c(=O)n1-c1ccc(Cl)cc1Cl | > 50 | > 50 | 50 (≈ 131 µM) | > 50 | > 50
29 | N#C/C(=C/c1ccccc1Cl)CNC(=S)Nc1ccccc1 | > 50 | > 50 | > 50 | > 50 | > 50
30 | Cc1ccc(-n2c(=O)[nH]cc(Cc3ccccc3Cl)c2=N)cc1Cl | 50 (≈ 139 µM) | 50 (≈ 139 µM) | > 50 | 50 (≈ 139 µM) | 50 (≈ 139 µM)
31 | CC1(C)S[C@@H]2[C@H](NC(=O)[C@H](N)c3ccccc3)C(=O)N2[C@H]1C(=O)O [AMPICILLIN] | 0.02 (≈ 0.0572 µM) | – | 0.01 (≈ 0.0286 µM) | 0.09 (≈ 0.258 µM) | 50 (≈ 143 µM)
32 | N#CC(CN(Cc1ccccc1)C(=O)Nc1ccc(Cl)c(Cl)c1)C(O)c1ccccc1 (centres undefined) | > 50 | > 50 | > 50 | > 50 | > 50
33 | Nc1c(Cc2ccccc2Cl)cnc(=S)n1-c1ccccc1 | 25 (≈ 76.3 µM) | > 50 | > 50 | > 50 | > 50
34 | N=c1c(Cc2ccc(Cl)c(Cl)c2)c[nH]c(=O)n1-c1ccc(Cl)cc1 | > 50 | > 50 | > 50 | > 50 | > 50
35 | COC(c1ccccc1)C(C#N)CN(Cc1ccccc1)C(=O)Nc1ccc(Cl)c(Cl)c1 (centres undefined) | 6.25 (≈ 13.3 µM) | 3.12 (≈ 6.66 µM) | 3.12 (≈ 6.66 µM) | 3.12 (≈ 6.66 µM) | 50 (≈ 107 µM)
36 | Cc1ccc(NC(=O)NC/C(C#N)=C\c2ccc(Cl)c(Cl)c2)cc1Cl | > 50 | > 50 | > 50 | > 50 | > 50
37 | N#CC(CNC(=O)Nc1ccc(Cl)cc1Cl)C(O)c1ccccc1 (centres undefined) | > 50 | > 50 | > 50 | > 50 | > 50
38 | N#C/C(=C/c1ccc(Cl)c(Cl)c1)CNC(=O)Nc1ccc(Cl)cc1 | > 50 | > 50 | > 50 | > 50 | > 50
39 | N#C/C(=C/c1ccc(Cl)c(Cl)c1)CNC(=O)Nc1ccc(Cl)cc1Cl | > 50 | 6.25 (≈ 15.1 µM) | > 50 | > 50 | > 50
40 | N#CC(CN(Cc1ccccc1)C(=O)Nc1ccc(Cl)cc1)C(O)c1ccccc1 (centres undefined) | 50 (≈ 119 µM) | 12.5 (≈ 29.8 µM) | 50 (≈ 119 µM) | 25 (≈ 59.5 µM) | 50 (≈ 119 µM)
